≈ marks a conversion by molar mass, not a printed value.
How the values were obtained:
A2780 = test: Cytotoxicity against human A2780 cells; assay type: functional, cell-based
Summary of the method: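 Run on the human ovarian cancer line A2780 by a previously described protocol, with actinomycin D at 2 μg/mL as the positive control.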

EKVX = test: Cytotoxicity against human EKVX cells; assay type: functional
Summary of the method: (§1)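 NCI 60-cell-line panel screen over a 5-log dose range; growth inhibition expressed as log GI50. Preceded by an NCI one-dose primary screen on three lines (H460, MCF7, SF-268) reported as growth percentages.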

T47D = test: Cytotoxicity against human T47D cells; assay type: functional; summary of the method: as §1
NCI-H460 = test: Cytotoxicity against human H460 cells; assay type: functional
SF-268 = test: Cytotoxicity against human SF268 cells; assay type: functional
MCF7 = test: Cytotoxicity against human MCF7 cells; assay type: functional
RXF 393 = test: Cytotoxicity against human RXF393 cells; assay type: functional; summary of the method: as §1

In the case of `CC1(C)CC[C@]2(C)CC[C@]3(C)C(=C[C@@H](O)[C@@H]4[C@@]5(C)[C@H](O)[C@@H](O)[C@H](O)C(C)(C)[C@@H]5CC[C@]43C)[C@@H]2C1`, the IC50 (A2780) is reported as 27.9 µg/mL (≈ 58.8 µM).
With `CC(=O)O[C@H]1[C@H](O)[C@@H](O)[C@]2(C)C3=CC=C4[C@@H]5CC(C)(C)CC[C@]5(C)CC[C@@]4(C)[C@]3(C)CC[C@H]2C1(C)C` the IC50 (A2780) was 36.9 µg/mL (≈ 74 µM).
In the case of `CC(=O)O[C@@H]1C[C@@]2(C)C(=CC[C@]3(C)[C@@H]2[C@H](O)C=C2[C@@H]4[C@@H](C)[C@H](C)CC[C@]4(C)CC[C@]23C)C(C)(C)[C@H]1O`, the IC50 (A2780) is reported as 34.2 µg/mL (≈ 68.6 µM).
With `CC(=O)O[C@H]1[C@H](O)[C@@H](O)[C@]2(C)[C@H]3[C@H](O)C=C4[C@@H]5CC(C)(C)CC[C@]5(C)CC[C@@]4(C)[C@]3(C)CC[C@H]2C1(C)C` the IC50 (A2780) was 38.5 µg/mL (≈ 74.5 µM).
Compound `CC(=O)O[C@H]1[C@H](O)C[C@]2(C)C3=CC=C4[C@@H]5[C@@H](C)[C@@](C)(O)CC[C@]5(C)CC[C@@]4(C)[C@]3(C)CC[C@H]2C1(C)C` has an IC50 (A2780) of 33.3 µg/mL (≈ 66.8 µM).
`CC(=O)O[C@H]1[C@H](O)[C@@H](O)[C@]2(C)[C@H]3C(=O)C=C4[C@@H]5[C@@H](C)[C@H](C)CC[C@]5(C)CC[C@@]4(C)[C@]3(C)CC[C@H]2C1(C)C` showed an IC50 (A2780) of 26 µg/mL (≈ 50.5 µM).
For `C[C@H]1[C@H](C)CC[C@]2(C)CC[C@]3(C)C(=C[C@@H](O)[C@@H]4[C@@]5(C)[C@H](O)[C@@H](O)[C@H](O)C(C)(C)[C@@H]5CC[C@]43C)[C@H]12`, the GI50 (EKVX) was 21.9 nM, the IC50 (A2780) was 27.7 µg/mL (≈ 58.3 µM) and the GI50 (T47D) was 18600 nM. It also gave an Activity (NCI-H460) of -45%, an Activity (SF-268) of 18% and an Activity (MCF7) of -25%. For the same compound, the GI50 (RXF 393) was 363 nM.
Work on `CC(=O)O[C@H]1[C@H](O)[C@@H](O)[C@]2(C)[C@H]3[C@H](O)C=C4[C@@H]5[C@@H](C)[C@H](C)CC[C@]5(C)CC[C@@]4(C)[C@]3(C)CC[C@H]2C1(C)C` yielded an IC50 (A2780) of 32.5 µg/mL (≈ 62.9 µM).
Work on `CC(=O)O[C@H]1[C@H](O)[C@@H](O)[C@]2(C)C3=CC=C4[C@@H]5[C@@H](C)[C@H](C)CC[C@]5(C)CC[C@@]4(C)[C@]3(C)CC[C@H]2C1(C)C` yielded an IC50 (A2780) of 37.5 µg/mL (≈ 75.2 µM).
`CC1(C)C[C@H]2C3=C[C@@H](O)[C@@H]4[C@@]5(C)CC[C@H](O)C(C)(C)[C@@H]5CC[C@@]4(C)[C@@]3(C)CC[C@@]2(C)C[C@H]1O` [SALVINEMOROL] showed an IC50 (A2780) of 8.6 µg/mL (≈ 18.7 µM).
For `C[C@H]1[C@H](C)[C@H]2C3=C[C@@H](O)[C@@H]4[C@@]5(C)CC[C@H](O)C(C)(C)[C@@H]5CC[C@@]4(C)[C@]3(C)CC[C@@]2(C)C[C@H]1O` [SALVISTAMINEOL], the IC50 (A2780) was 21 µg/mL (≈ 45.8 µM).

Reference: ChEMBL document CHEMBL1146470, “Highly hydroxylated triterpenes from Salvia kronenburgii” (J Nat Prod, 2004)
